Data published in ChEMBL document CHEMBL2406966, “Structure and Property Based Design of Pyrazolo[1,5-a]pyrimidine Inhibitors of CK2 Kinase with Activity in Vivo” (ACS Med Chem Lett, 2013).
≈ marks a conversion by molar mass, not a printed value. Blank lines part the entries; values can stand above or below the compound they belong to. Calls of active or inactive are those of the source. The rule behind the calls is not given here.

Experiments:
[1] = molecular target: Casein kinase II subunit alpha (Homo sapiens, UniProt P68400); test: Inhibition of N-terminal His6X-tagged recombinant human full length casein kinase-2alpha expressed in SF21 cells using BODIPY-FL-RRRDDDSDDD-CONH2 as substrate preincubated for 20 mins measured after 90 mins by mobility shift assay
[2] = Plasma half life in rat at 10 mg/kg, po; type: ADME, organism-based; set-up: dose 10 mg/kg, route oral
Summary of the method: (§1)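 Rats were given a single oral dose of 10 mg/kg. Plasma pharmacokinetics yielded bioavailability (F, %), half-life (h) and clearance (mL/min/kg).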

[3] = molecular target: Voltage-gated inwardly rectifying potassium channel KCNH2 (Homo sapiens, UniProt Q12809); test: Binding affinity to human ERG expressed in CHO cells by IonWorks assay
[4] = Oral bioavailability in rat at 10 mg/kg; type: ADME, organism-based; details: in vivo; summary of the method: as §1
[5] = Intrinsic clearance in rat liver microsomes; type: ADME, Microsome; details: read-out: CLH
Summary of the method: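 Incubation with rat liver microsomes; intrinsic clearance reported in μL/min/mg.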

[6] = Fraction unbound in human plasma at 10 uM by equilibrium dialysis method; type: ADME, cell-free
HCT-116 = test: Growth inhibition of human HCT116 cells after 72 hrs by Alamar blue assay; type: functional; details: HCT-116, 72 h
[7] = Aqueous solubility of the compound in phosphate buffer at pH 7.4 after 24 hrs; type: physicochemical
[8] = Clearance in rat at 10 mg/kg, po; type: ADME, organism-based; set-up: dose 10 mg/kg, route oral; details: in vivo; summary of the method: as §1
cells = details: Homo sapiens, HCT-116
physchem = details: octanol/water, pH 7.4
MDR1 [9] = test: Efflux ratio of apparent permeability across apical to basolateral side in porcine LLC cells expressing MDR1; type: ADME, cell-based, Sus scrofa; details: pig, LLC-PK1
Summary of the method: (§2)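 MDR1-expressing LLCK cell monolayers. Apical-to-basolateral apparent permeability (Papp) measured in cm/s; efflux ratio also determined.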

MDR1 [10] = test: Apparent permeability across apical to basolateral side in porcine LLC cells expressing MDR1; type: ADME, cell-based, Sus scrofa; details: pig, LLC-PK1; summary of the method: as §2
[11] = Cmax in po dosed rat; type: ADME, organism-based; set-up: route oral; details: in vivo
[12] = Antitumor activity against human DLD2 cells xenografted in mouse assessed as tumor growth inhibition at 10 mg/kg, po qd after 14 days relative to control; type: functional; details: DLD2, 336 h, read-out: TGI
[13] = molecular target: Cyclin-dependent kinase 2 (Homo sapiens, UniProt P24941); test: Inhibition of CDK2 (unknown origin)
[14] = molecular target: T1, Dual specificity tyrosine-phosphorylation-regulated kinase 3 (Homo sapiens, UniProt O43781); test: Inhibition of Dyrk-3 (unknown origin)
T1 sequence (O43781 whole entry): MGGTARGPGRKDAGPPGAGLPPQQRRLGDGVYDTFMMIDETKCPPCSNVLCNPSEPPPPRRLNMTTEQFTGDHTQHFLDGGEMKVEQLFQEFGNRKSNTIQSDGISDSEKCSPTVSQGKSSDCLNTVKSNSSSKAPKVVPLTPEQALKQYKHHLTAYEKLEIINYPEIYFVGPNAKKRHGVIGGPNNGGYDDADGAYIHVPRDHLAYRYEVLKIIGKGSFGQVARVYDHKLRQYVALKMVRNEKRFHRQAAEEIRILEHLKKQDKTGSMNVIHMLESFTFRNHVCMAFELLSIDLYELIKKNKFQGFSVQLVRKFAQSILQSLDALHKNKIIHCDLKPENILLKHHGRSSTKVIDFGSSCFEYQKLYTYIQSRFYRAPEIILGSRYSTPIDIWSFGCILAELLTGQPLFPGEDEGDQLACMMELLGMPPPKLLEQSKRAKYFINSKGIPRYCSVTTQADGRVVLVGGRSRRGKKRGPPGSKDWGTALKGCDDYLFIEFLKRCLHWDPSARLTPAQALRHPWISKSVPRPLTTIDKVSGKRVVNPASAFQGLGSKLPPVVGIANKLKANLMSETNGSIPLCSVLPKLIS

[15] = molecular target: Homeodomain-interacting protein kinase 2 (Homo sapiens, UniProt Q9H2X6); test: Inhibition of Hipk-2 (unknown origin)
[16] = molecular target: Homeodomain-interacting protein kinase 1 (Homo sapiens) (UniProt Q86Z02); test: Inhibition of Hipk-1 (unknown origin) assessed as residual activity at 0.1 uM/L relative to control
Summary of the method: (§3)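 KINOMEscan competition binding panel measuring displacement of an immobilized, active-site-directed ligand. Test concentration was 0.1 μM/L. Read-out was residual activity as % of DMSO control.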

[17] = molecular target: T2, Dual specificity tyrosine-phosphorylation-regulated kinase 2 (Homo sapiens) (UniProt Q92630); test: Inhibition of Dyrk-2 (unknown origin) assessed as residual activity at 0.1 uM/L relative to control; summary of the method: as §3
T2 sequence (whole entry): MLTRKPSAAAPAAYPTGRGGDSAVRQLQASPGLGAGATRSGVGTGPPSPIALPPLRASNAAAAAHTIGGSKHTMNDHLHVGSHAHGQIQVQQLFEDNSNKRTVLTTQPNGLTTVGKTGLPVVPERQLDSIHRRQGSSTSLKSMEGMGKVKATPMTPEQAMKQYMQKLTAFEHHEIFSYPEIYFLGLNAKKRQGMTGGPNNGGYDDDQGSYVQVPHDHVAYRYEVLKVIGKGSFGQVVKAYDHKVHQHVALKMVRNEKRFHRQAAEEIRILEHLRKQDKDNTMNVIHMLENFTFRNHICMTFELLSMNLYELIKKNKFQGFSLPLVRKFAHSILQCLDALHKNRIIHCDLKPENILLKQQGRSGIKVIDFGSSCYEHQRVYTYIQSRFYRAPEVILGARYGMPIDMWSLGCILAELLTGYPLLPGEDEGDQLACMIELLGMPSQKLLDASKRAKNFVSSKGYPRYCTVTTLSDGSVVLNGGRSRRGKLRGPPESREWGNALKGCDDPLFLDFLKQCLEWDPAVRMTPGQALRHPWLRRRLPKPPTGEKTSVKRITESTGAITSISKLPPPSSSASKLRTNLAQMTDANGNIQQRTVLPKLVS

[18] = molecular target: Death-associated protein kinase 1 (Homo sapiens) (UniProt P53355); test: Inhibition of Dapk-1 (unknown origin) assessed as residual activity at 0.1 uM/L relative to control; summary of the method: as §3
[19] = molecular target: Death-associated protein kinase 2 (Homo sapiens) (UniProt Q9UIK4); test: Inhibition of Dapk-2 (unknown origin) assessed as residual activity at 0.1 uM/L relative to control; summary of the method: as §3
[20] = Antitumor activity against human DLD2 cells xenografted in mouse assessed as tumor growth inhibition at 5 mg/kg, po bid after 14 days relative to control; type: functional; details: DLD2, 336 h, read-out: TGI
[21] = molecular target: Serine/threonine-protein kinase pim-3 (Homo sapiens, UniProt Q86V86); test: Inhibition of PIM3 (unknown origin)
[22] = molecular target: Glycogen synthase kinase-3 beta (Homo sapiens, UniProt P49841); test: Inhibition of GSK3beta (unknown origin)
[23] = molecular target: Death-associated protein kinase 3 (Homo sapiens) (UniProt O43293); test: Inhibition of Dapk-3 (unknown origin) assessed as residual activity at 0.1 uM/L relative to control
Summary of the method: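 Kinome-wide competition binding panel: measures the compound's ability to compete with an immobilized, active-site-directed ligand for kinase binding. Inhibitor tested at 0.1 μM/L. Read-out is residual activity as a percentage of the DMSO control.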

[24] = molecular target: Dual specificity tyrosine-phosphorylation-regulated kinase 1A (Homo sapiens) (UniProt Q13627); test: Inhibition of Dyrk-1 (unknown origin) assessed as residual activity at 0.1 uM/L relative to control; summary of the method: as §3
Mus musculus [25] = test: In vivo inhibition of CK2 in human DLD2 cells xenografted in mouse assessed as inhibition of AKT phosphorylation at Ser129 at 10 mg/kg, po measured at 3 to 8 hrs by Western blot analysis; type: functional, organism-based; set-up: dose 10 mg/kg
Summary of the method: (§4)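 Mice bearing DLD-1 xenografts overexpressing AKT1 received a single oral dose (10 or 12.5 mg/kg). Tumour cell lysates were taken at 3, 8 and 24 h post-dose and probed for pAKT S129 by Western blot.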

Mus musculus [26] = test: In vivo inhibition of CK2 in human DLD2 cells xenografted in mouse assessed as inhibition of AKT phosphorylation at Ser129 at 10 mg/kg, po measured up to 24 hrs by ELISA; type: functional, organism-based; set-up: dose 10 mg/kg
Summary of the method: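 DLD-1 AKT1-overexpressing xenograft mice received a single oral dose of 10 mg/kg. pAKT S129 in tumour cell lysates was quantified by ELISA over time and plotted against plasma drug concentration.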

[27] = molecular target: Homeodomain-interacting protein kinase 3 (Homo sapiens) (UniProt Q9H422); test: Inhibition of Hipk-3 (unknown origin) assessed as residual activity at 0.1 uM/L relative to control; summary of the method: as §3
Mus musculus [28] = test: In vivo inhibition of CK2 in human DLD2 cells xenografted in mouse assessed as inhibition of AKT phosphorylation at Ser129 at 10 mg/kg, po measured at 24 hrs by Western blot analysis; type: functional, organism-based; set-up: dose 10 mg/kg; summary of the method: as §4
[29] = Inhibition of casein kinase-2 (unknown origin); set-up: species or system Homo sapiens
Summary of the method: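 Recombinant human full-length CK2α phosphorylating a synthetic peptide substrate, run at Km ATP concentration.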

Chain of Casein kinase II subunit alpha (P68400 whole entry): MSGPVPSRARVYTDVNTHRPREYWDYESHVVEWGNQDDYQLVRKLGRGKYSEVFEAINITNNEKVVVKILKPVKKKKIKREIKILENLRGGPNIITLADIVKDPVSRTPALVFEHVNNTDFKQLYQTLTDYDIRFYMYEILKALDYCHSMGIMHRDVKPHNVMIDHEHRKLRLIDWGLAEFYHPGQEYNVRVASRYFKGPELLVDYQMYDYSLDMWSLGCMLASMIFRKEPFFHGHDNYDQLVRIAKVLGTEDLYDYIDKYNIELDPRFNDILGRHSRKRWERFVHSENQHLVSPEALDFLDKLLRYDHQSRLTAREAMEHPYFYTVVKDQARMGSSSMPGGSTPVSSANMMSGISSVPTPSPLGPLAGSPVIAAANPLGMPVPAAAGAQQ
Chain of Death-associated protein kinase 3 (Homo sapiens) (O43293 whole entry, looked up): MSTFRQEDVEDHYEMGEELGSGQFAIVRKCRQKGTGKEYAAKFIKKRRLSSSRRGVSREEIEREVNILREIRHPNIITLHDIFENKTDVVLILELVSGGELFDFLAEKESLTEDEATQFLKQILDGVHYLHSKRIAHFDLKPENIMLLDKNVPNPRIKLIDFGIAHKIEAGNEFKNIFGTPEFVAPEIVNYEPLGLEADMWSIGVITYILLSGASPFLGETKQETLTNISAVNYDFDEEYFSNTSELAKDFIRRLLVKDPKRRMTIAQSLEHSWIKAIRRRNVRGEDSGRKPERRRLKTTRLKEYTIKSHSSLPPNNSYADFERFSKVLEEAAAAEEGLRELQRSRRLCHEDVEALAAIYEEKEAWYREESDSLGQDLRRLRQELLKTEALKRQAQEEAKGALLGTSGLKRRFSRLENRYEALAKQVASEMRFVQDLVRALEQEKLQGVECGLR
Chain of Homeodomain-interacting protein kinase 2 (Q9H2X6 whole entry): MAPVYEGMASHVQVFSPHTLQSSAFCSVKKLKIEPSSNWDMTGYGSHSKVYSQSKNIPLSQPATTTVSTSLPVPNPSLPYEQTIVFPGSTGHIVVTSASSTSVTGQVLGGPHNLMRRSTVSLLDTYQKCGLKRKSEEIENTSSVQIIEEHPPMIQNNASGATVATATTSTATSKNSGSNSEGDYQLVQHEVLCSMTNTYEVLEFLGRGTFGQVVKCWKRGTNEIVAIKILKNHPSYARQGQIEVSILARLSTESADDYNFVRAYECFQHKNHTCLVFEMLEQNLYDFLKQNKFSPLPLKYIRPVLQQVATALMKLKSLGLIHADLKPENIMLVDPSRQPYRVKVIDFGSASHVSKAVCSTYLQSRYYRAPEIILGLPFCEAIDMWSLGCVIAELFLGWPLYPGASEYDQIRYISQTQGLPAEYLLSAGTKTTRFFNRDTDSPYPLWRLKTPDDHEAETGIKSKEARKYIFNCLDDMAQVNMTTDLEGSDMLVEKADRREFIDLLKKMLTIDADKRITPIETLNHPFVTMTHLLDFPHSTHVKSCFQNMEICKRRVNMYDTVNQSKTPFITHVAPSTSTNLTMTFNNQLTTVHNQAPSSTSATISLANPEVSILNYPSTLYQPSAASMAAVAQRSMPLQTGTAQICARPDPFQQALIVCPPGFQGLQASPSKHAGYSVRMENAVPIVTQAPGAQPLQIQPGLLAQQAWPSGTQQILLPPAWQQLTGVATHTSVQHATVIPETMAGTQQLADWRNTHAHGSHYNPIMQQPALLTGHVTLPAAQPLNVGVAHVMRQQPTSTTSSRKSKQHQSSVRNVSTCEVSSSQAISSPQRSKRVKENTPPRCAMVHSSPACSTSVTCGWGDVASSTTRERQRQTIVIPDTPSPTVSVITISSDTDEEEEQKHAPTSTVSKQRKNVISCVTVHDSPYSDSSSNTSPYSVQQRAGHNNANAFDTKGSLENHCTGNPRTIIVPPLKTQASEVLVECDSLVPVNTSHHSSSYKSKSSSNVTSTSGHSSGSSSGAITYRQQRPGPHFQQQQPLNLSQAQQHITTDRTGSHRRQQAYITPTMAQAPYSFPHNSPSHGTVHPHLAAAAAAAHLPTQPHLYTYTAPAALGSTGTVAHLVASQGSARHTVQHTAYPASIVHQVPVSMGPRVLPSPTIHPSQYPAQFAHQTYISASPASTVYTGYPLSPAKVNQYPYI
Chain of Death-associated protein kinase 1 (Homo sapiens) (P53355 whole entry, looked up): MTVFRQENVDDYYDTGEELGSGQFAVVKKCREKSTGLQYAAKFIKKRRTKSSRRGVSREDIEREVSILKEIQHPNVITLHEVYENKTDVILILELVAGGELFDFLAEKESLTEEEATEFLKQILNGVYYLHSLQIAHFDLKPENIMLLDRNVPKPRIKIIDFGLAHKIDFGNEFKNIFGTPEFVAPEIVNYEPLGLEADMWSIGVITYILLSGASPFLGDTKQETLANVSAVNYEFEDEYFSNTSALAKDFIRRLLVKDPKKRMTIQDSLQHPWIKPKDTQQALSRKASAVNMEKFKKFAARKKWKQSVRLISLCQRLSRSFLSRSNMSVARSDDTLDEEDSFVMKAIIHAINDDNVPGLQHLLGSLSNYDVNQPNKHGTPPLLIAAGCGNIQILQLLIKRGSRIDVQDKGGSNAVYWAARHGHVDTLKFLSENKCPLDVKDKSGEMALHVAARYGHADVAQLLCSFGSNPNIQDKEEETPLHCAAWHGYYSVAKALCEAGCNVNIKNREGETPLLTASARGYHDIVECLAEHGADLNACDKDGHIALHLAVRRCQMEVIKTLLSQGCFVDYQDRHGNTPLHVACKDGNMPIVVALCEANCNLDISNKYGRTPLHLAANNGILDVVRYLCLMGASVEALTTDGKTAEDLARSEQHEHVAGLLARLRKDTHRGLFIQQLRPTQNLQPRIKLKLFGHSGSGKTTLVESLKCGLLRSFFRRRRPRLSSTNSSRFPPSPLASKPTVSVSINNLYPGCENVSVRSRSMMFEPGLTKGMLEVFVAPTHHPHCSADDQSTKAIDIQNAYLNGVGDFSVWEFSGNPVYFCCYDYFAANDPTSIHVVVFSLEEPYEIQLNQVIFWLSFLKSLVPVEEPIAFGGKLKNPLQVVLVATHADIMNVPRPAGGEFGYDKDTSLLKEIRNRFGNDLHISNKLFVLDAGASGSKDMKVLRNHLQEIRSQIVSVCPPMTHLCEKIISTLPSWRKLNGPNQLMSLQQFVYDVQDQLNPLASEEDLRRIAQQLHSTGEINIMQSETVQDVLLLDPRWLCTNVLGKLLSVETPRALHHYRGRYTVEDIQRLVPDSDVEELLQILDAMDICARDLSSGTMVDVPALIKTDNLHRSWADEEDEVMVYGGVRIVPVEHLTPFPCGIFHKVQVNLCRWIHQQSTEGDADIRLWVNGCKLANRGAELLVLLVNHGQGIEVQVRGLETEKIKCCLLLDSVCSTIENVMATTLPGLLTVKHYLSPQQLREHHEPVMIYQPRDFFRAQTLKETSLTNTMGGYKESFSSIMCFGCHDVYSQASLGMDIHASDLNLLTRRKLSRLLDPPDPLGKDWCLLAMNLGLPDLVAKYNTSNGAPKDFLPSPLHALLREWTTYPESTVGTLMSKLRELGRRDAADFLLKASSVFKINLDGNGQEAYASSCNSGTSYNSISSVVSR
Chain of Death-associated protein kinase 2 (Homo sapiens) (Q9UIK4 whole entry, looked up): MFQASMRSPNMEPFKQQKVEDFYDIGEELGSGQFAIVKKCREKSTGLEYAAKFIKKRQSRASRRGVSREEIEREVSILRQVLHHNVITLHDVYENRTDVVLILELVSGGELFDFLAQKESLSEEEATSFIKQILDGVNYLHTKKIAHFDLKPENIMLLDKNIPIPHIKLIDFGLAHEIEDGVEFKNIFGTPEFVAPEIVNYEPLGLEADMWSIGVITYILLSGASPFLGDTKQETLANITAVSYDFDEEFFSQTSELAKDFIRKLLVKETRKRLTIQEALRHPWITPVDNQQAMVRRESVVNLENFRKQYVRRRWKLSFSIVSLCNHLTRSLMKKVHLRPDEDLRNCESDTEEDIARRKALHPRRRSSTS
Chain of Glycogen synthase kinase-3 beta (P49841 whole entry): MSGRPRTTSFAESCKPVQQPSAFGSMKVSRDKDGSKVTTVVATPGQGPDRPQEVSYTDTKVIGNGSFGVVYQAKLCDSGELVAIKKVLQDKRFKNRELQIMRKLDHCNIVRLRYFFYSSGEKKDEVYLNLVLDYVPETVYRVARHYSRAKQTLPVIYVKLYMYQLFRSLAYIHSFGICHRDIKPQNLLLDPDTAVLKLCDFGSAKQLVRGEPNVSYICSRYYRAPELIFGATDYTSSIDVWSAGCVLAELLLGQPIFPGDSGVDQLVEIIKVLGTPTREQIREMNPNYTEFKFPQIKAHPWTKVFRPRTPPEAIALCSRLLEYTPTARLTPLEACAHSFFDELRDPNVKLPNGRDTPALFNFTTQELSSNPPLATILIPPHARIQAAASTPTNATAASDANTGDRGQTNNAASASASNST

- IC50 [1]: < 3 nM
- half-life [2]: 1.4 h
- bioavailability [4]: 47%
- microsomal CLint [5]: < 4 µL/min/mg
- fraction unbound at 10 µM [6]: 0.2
- GI50 (HCT-116): 59 nM
- solubility at 24 h [7]: 11 µM (≈ 4.44 µg/mL)
- CL/F [8]: 23 mL/min/kg
- IC50 (cells): 6 nM
- logD at 5 h (physchem): 2.2
Compound: CC(=O)Nc1cc(Nc2cc(NC3COC3)n3ncc(C#N)c3n2)ccc1C1CC1
- IC50 [3]: > 33000 nM

- IC50 [1]: < 3 nM
- microsomal CLint [5]: 65 µL/min/mg
- efflux ratio (MDR1 [9]): 100
- Papp A→B (MDR1 [10]): 0.2 ×10⁻⁶ cm/s
- GI50 (HCT-116): 100 nM
- Cmax [11]: < 100 nM
- solubility at 24 h [7]: 3 µM (≈ 1.45 µg/mL)
- logD at 5 h (physchem): 2.5
Compound: CC(=O)Nc1cc(Nc2cc(Nc3ccn(CCN4CCCC4)n3)n3ncc(C#N)c3n2)ccc1C

- IC50 [13]: 7200 nM
- half-life [2]: 2.6 h
- IC50 [14]: 70 nM
- IC50 [15]: 40 nM
- Activity [16]: 38%
- microsomal CLint [5]: 15 µL/min/mg
- Activity [17]: 18%
- fraction unbound at 10 µM [6]: 0.08
- IC50 [21]: 150 nM
- GI50 (HCT-116): 81 nM
- IC50 [22]: 2600 nM
- solubility at 24 h [7]: 8 µM (≈ 2.89 µg/mL)
- Activity [24]: 43%
- logD at 5 h (physchem): 2.4
- Activity [27]: 39%
Compound: CC(=O)Nc1cc(Nc2cc(NC3CC3)n3ncc(C#N)c3n2)ccc1C
- inhibition in vivo at 10 mg/kg [12]: 28%
- Activity [18]: 21%
- Activity [19]: 43%
- inhibition in vivo at 5 mg/kg [20]: 37%
- Activity [23]: 22%
- inhibition (Mus musculus [25]): Active
- inhibition (Mus musculus [26]): Active
- inhibition (Mus musculus [28]): inactive

- IC50 [29]: 270 nM
- IC50 (cells): > 3300 nM
Compound: CC(=O)Nc1cc(Nc2cc(NC3CC3)n3nccc3n2)ccc1C
